Source: ChEMBL document CHEMBL1145533, “Antimicrobial activities of ceragenins against clinical isolates of resistant Staphylococcus aureus” (2007)
Converted amounts (≈) assume the structure as drawn.

How the values were obtained:
Staphylococcus aureus [1] = experiment: Antimicrobial activity against heterogeneous glycopeptide-intermediate Staphylococcus aureus by broth microdilution technique after 24 hrs; type: functional
How it was run: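 CLSI broth microdilution in Mueller-Hinton broth with Mg 12.5 mg/liter and Ca 25 mg/liter. […] MBC determined as well. hVISA isolates were identified by subpopulation analysis.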

Staphylococcus aureus [2] = experiment: Antimicrobial activity against glycopeptide-intermediate Staphylococcus aureus by broth microdilution technique after 24 hrs; type: functional
How it was run: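 CLSI broth microdilution MIC and MBC in duplicate. Mueller-Hinton broth supplemented with Mg 12.5 mg/liter and Ca 25 mg/liter (Ca 50 mg/liter for daptomycin). Inoculum 5 × 10⁵ CFU/ml, 24 h at 35°C, tested up to 32.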

Staphylococcus aureus [3] = experiment: Antibacterial activity against Staphylococcus aureus Mu3 assessed as bacterial density after 24 hrs by time-kill curve analysis; type: functional
How it was run: (§1)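 Time-kill in triplicate in Mueller-Hinton broth supplemented with Mg 12.5 mg/liter and Ca 25 mg/liter. Agent at 0.5×, 1×, 4× and 10× MIC. Starting inocula 5 × 10⁵ (about 6 log₁₀) or 1 × 10⁸ to 1 × 10⁹ CFU/ml. Samples at 0, 1, 4, 8 and 24 h, serially diluted in cold 0.9% NaCl or filtered to remove carryover. Counted by spiral plating on trypticase soy agar; detection limit 2 log₁₀ CFU/ml. Bactericidal = 99.9% kill.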

Staphylococcus aureus [4] = experiment: Bactericidal killing activity of heterogenous vancomycin-intermediate Staphylococcus aureus at 10 times MIC by time kill curve analysis; type: functional; how it was run: as §1
Staphylococcus aureus [5] = experiment: Bactericidal killing activity of vancomycin-intermediate Staphylococcus aureus by time kill curve analysis; type: functional, organism-based; how it was run: as §1
Staphylococcus aureus [6] = experiment: Bactericidal killing activity against Staphylococcus aureus Mu50 at MIC; type: functional
How it was run: (§2)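 Time-kill in Mueller-Hinton broth with Mg 12.5 mg/liter and Ca 25 mg/liter, run in triplicate. Drug at 0.5×, 1×, 4× and 10× MIC. Starting inocula ~6 log10 CFU/ml (5 × 10⁵ to 10⁶) or 8–9 log10 CFU/ml. Samples taken at 0, 1, 4, 8 and 24 h, diluted in cold 0.9% NaCl (filtered if carryover was possible), then spiral plated. Detection limit 2 log10 CFU/ml. Bactericidal = 99.9% kill.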

Staphylococcus aureus [7] = experiment: Antibacterial activity against Staphylococcus aureus Mu50 assessed as bacterial density after 8 hrs by time-kill curve analysis; type: functional; how it was run: as §2
Staphylococcus aureus [8] = experiment: Bactericidal killing activity against Staphylococcus aureus Mu3 at MIC; type: functional; how it was run: as §1
Staphylococcus aureus [9] = experiment: Antibacterial activity against Staphylococcus aureus Mu50 assessed as bacterial density after 24 hrs by time-kill curve analysis; type: functional; how it was run: as §2
Staphylococcus aureus [10] = experiment: Bactericidal killing activity against 8 to 9 log10 CFU/ml Staphylococcus aureus Mu3 at MIC by time-kill curve analysis; type: functional; how it was run: as §2
Staphylococcus aureus [11] = experiment: Post antibiotic effect on Staphylococcus aureus Mu50 after 0.5 hrs; type: functional, organism-based
How it was run: (§3)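 Exposure for 0.5 h at 1×, 2× and 4× MIC, then rapid drug removal by washing, dilution, filtration or inactivation. PAE = T − C: time for treated culture to rise 1 log₁₀ CFU/ml after removal, minus the same for an untreated control. Reported as average ± standard deviation.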

Staphylococcus aureus [12] = experiment: Post antibiotic effect on vancomycin-resistant Staphylococcus aureus MI after 0.5 hrs; type: functional, organism-based
How it was run: (§4)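 Cultures exposed for 0.5 h at 1×, 2× and 4× MIC, then drug removed by washing, dilution, filtration or inactivation. PAE = T − C, where each is the time for counts to rise 1 log10 above the count right after drug removal, for treated (T) and untreated control (C) cultures.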

Staphylococcus aureus [13] = experiment: Bactericidal killing activity against Staphylococcus aureus Mu3 at 4 times MIC; type: functional; how it was run: as §1
Staphylococcus aureus [14] = experiment: Bactericidal killing activity against Staphylococcus aureus Mu50 at 4 times MIC; type: functional; how it was run: as §2
Staphylococcus aureus [15] = experiment: Post antibiotic effect on Staphylococcus aureus Mu3 after 0.5 hrs; type: functional, organism-based; how it was run: as §3
Staphylococcus aureus [16] = experiment: Antibacterial activity against Staphylococcus aureus Mu3 assessed as bacterial density after 8 hrs by time-kill curve analysis; type: functional; how it was run: as §1
Staphylococcus aureus [17] = experiment: Bactericidal killing activity of vancomycin-intermediate Staphylococcus aureus at 10 times MIC by time kill curve analysis; type: functional; how it was run: as §1
Staphylococcus aureus [18] = experiment: Bactericidal killing activity against Staphylococcus aureus Mu3 at 0.5 times MIC; type: functional; how it was run: as §1
Staphylococcus aureus [19] = experiment: Post antibiotic effect on vancomycin-resistant Staphylococcus aureus PA after 0.5 hrs; type: functional, organism-based; how it was run: as §4
Staphylococcus aureus [20] = experiment: Bactericidal killing activity of vancomycin-resistant Staphylococcus aureus by time kill curve analysis; type: functional, organism-based; how it was run: as §2
Staphylococcus aureus [21] = experiment: Bactericidal killing activity against Staphylococcus aureus Mu3 at 10 times MIC; type: functional; how it was run: as §2
Staphylococcus aureus [22] = experiment: Bactericidal killing activity against 6 log10 CFU/ml Staphylococcus aureus Mu3 at MIC by time-kill curve analysis; type: functional; how it was run: as §1
Staphylococcus aureus [23] = experiment: Bactericidal killing activity against 6 log10 CFU/ml Staphylococcus aureus Mu50 at 4 times MIC by time-kill curve analysis; type: functional; how it was run: as §1
Staphylococcus aureus [24] = experiment: Bactericidal killing activity of heterogenous vancomycin-intermediate Staphylococcus aureus by time kill curve analysis; type: functional, organism-based; how it was run: as §1
Staphylococcus aureus [25] = experiment: Bactericidal killing activity against 8 to 9 log10 CFU/ml Staphylococcus aureus Mu50 at 4 times MIC by time-kill curve analysis; type: functional; how it was run: as §1

`C[C@H](CCCO)[C@H]1CC[C@H]2[C@@H]3[C@H](OCCCN)CC4C[C@H](OCCCN)CC[C@]4(C)[C@H]3C[C@H](OCCCN)[C@]12C.Cl` (stereo partly drawn) gave an MIC50 (Staphylococcus aureus [1]) of 4 µg/mL, an MIC90 (Staphylococcus aureus [1]) of 8 µg/mL and an MBC50 (Staphylococcus aureus [2]) of 8 µg/mL. The MBC90 (Staphylococcus aureus [2]) was 8 µg/mL.

Work on `CN[C@H](CC(C)C)C(=O)N[C@H]1C(=O)N[C@@H](CC(N)=O)C(=O)N[C@H]2C(=O)N[C@H]3C(=O)N[C@H](C(=O)N[C@H](C(=O)O)c4cc(O)cc(O)c4-c4cc3ccc4O)[C@H](O)c3ccc(c(Cl)c3)Oc3cc2cc(c3O[C@@H]2O[C@H](CO)[C@@H](O)[C@H](O)[C@H]2O[C@H]2C[C@](C)(N)[C@H](O)[C@H](C)O2)Oc2ccc(cc2Cl)[C@H]1O` [VANCOMYCIN] yielded an MIC50 (Staphylococcus aureus [1]) of 4 µg/mL (≈ 2.76 µM), an MIC90 (Staphylococcus aureus [1]) of 8 µg/mL (≈ 5.52 µM) and an MBC50 (Staphylococcus aureus [2]) of 8 µg/mL (≈ 5.52 µM). The MBC90 (Staphylococcus aureus [2]) was 8 µg/mL (≈ 5.52 µM).

`CCCCCCCCNCCC[C@@H](C)[C@H]1CC[C@H]2[C@@H]3[C@H](OCCCN)CC4C[C@H](OCCCN)CC[C@]4(C)[C@H]3C[C@H](OCCCN)[C@]12C.Cl.Cl.Cl.Cl` (stereo partly drawn) was tested, and the log10CFU/ml (Staphylococcus aureus [3]) was -3.75, the T99.9% (Staphylococcus aureus [4]) was 1 h and the Activity (Staphylococcus aureus [5]) was “Dose-dependent effect”. It also gave a T99.9% (Staphylococcus aureus [6]) of 8 h, a log10CFU/ml (Staphylococcus aureus [7]) of -3.4 and an MIC50 (Staphylococcus aureus [1]) of 1 µg/mL. The MIC90 (Staphylococcus aureus [1]) was 1 µg/mL, the T99.9% (Staphylococcus aureus [8]) was 8 h and the log10CFU/ml (Staphylococcus aureus [9]) was -3.75. For the same compound, the T99.9% (Staphylococcus aureus [10]) was “>=24 hr”, the Post anitbiotic effect (Staphylococcus aureus [11]) was “Dose-dependent effect” and the Post anitbiotic effect (Staphylococcus aureus [12]) was “Dose-dependent effect”. For the same compound, the T99.9% (Staphylococcus aureus [13]) was 4 h, the T99.9% (Staphylococcus aureus [14]) was 4 h and the Post anitbiotic effect (Staphylococcus aureus [15]) was “Dose-dependent effect”. For the same compound, the log10CFU/ml (Staphylococcus aureus [16]) was -3.4, the T99.9% (Staphylococcus aureus [17]) was 1 h and the T99.9% (Staphylococcus aureus [18]) was 24 h. For the same compound, the Post anitbiotic effect (Staphylococcus aureus [19]) was “Dose-dependent effect”, the Activity (Staphylococcus aureus [20]) was “Dose-dependent effect” and the T99.9% (Staphylococcus aureus [21]) was 1 h. For the same compound, the T99.9% (Staphylococcus aureus [22]) was 8 h, the MBC50 (Staphylococcus aureus [2]) was 1 µg/mL and the MBC90 (Staphylococcus aureus [2]) was 1 µg/mL. The T99.9% (Staphylococcus aureus [23]) was 4 h, the Activity (Staphylococcus aureus [24]) was “Dose-dependent effect” and the T99.9% (Staphylococcus aureus [25]) was “>=24 hr”.

Work on `CC(=O)NC[C@H]1CN(c2ccc(N3CCOCC3)c(F)c2)C(=O)O1` [LINEZOLID] yielded an MIC50 (Staphylococcus aureus [1]) of 1 µg/mL (≈ 2.96 µM), an MIC90 (Staphylococcus aureus [1]) of 2 µg/mL (≈ 5.93 µM) and an MBC50 (Staphylococcus aureus [2]) of 8 µg/mL (≈ 23.7 µM). It also gave an MBC90 (Staphylococcus aureus [2]) of 64 µg/mL (≈ 190 µM).

`CCCCCCCCCC(=O)N[C@@H](Cc1c[nH]c2ccccc12)C(=O)N[C@H](CC(N)=O)C(=O)N[C@@H](CC(=O)O)C(=O)N[C@@H]1C(=O)NCC(=O)N[C@@H](CCCN)C(=O)N[C@@H](CC(=O)O)C(=O)N[C@H](C)C(=O)N[C@@H](CC(=O)O)C(=O)NCC(=O)N[C@H](CO)C(=O)N[C@@H]([C@H](C)CC(=O)O)C(=O)N[C@@H](CC(=O)c2ccccc2N)C(=O)O[C@@H]1C` showed an MIC50 (Staphylococcus aureus [1]) of 0.5 µg/mL (≈ 0.309 µM), an MIC90 (Staphylococcus aureus [1]) of 1 µg/mL (≈ 0.617 µM) and an MBC50 (Staphylococcus aureus [2]) of 0.5 µg/mL (≈ 0.309 µM). For the same compound, the MBC90 (Staphylococcus aureus [2]) was 1 µg/mL (≈ 0.617 µM).
